Assay results gathered from unrelated publications.
Each line is one published result; the experiments were not run side by side.
Target: Serine/threonine-protein kinase Nek7 (NEK7, Homo sapiens, UniProt Q8TDX7)

| Structure (SMILES) | test | conditions | measurement | value |
| --- | --- | --- | --- | --- |
| CC(C)(O)[C@H]1CC[C@H](Nc2ccc3ncc(-c4cccc(C(F)(F)F)c4)n3n2)CC1 | enzyme activity, inhibitor | 1 µM | remaining activity | 93.6% |
| O=C(Nc1cnn(-c2csc(C(=O)NC3COC3)c2)c1)Nc1c(F)cccc1Cl | enzyme activity, inhibitor | 5 µM | remaining activity | 88.1% |
| CCOC(=O)c1cc2cc(-c3cc(C(=O)NCc4ccc(C(=O)O)cc4)nn3C)ccc2[nH]1 | cell-free assay, competition with immobilised ligand | 0.1 µM | remaining binding | 100% |
| Cc1cnc(NC2CCOCC2)nc1-n1cnc(C(=O)NC(CN)c2cc(F)cc(Cl)c2)c1 (stereo not drawn) | enzyme activity, inhibitor, radiometric | 1 µM | remaining activity | 99% |
| CCCCNc1ncc2c(-c3ccc(F)cc3)nn(C[C@H]3CC[C@H](N)CC3)c2n1 | target engagement in cells, inhibitor, chemoproteomics | 20 mM | inhibition | 6.6% |
| Cn1c2c(c3ccc(Cl)c(Cl)c31)C(C#N)C(C)(C)NC2=O (stereo not drawn) | thermal stability, DSF | 10 µM | ΔTm | -0.6 °C |
| O=C1NC(c2ccccn2)Sc2ccccc21 (stereo not drawn) | cell-free assay, competition with immobilised ligand | 1 µM | remaining binding | 68% |
| CCN(CC)c1ccc(C2=NNC(=O)CC2C)cc1[N+](=O)[O-] (stereo not drawn) | enzyme activity, inhibitor | 10 µM | remaining activity | 107% |
| CC/C(=N\NC(=O)NCc1cccc(O)c1)c1ccc(O)c(C)c1O | enzyme activity, inhibitor | 0.1 µM | inhibition | 6.5% |
| CCN(CC)CCNC(=O)c1c(C)[nH]c(/C=C2\C(=O)Nc3ccc(F)cc32)c1C | enzyme activity, inhibitor | 10 µM | inhibition | -6% |
| CCOc1cc(-c2nncn2C)ccc1Nc1ncc2cc(C)nc(NCC(C)(C)C)c2n1 | enzyme activity, inhibitor, FRET | 1 µM | inhibition | < 15% |
| O=c1nc(-c2ccccn2)sc2ccccc12 | binding, competition with immobilised ligand | 1 µM | remaining binding | 75% |
| Clc1ccc(Nc2nnc(Cc3ccncc3)c3ccccc23)cc1 | cell-free assay | 0.5 µM | remaining signal | 96.8% |
| CCCS(=O)(=O)Nc1ccc(F)c(C(=O)c2c[nH]c3ncc(-c4ccc(Cl)cc4)cc23)c1F | enzyme activity, inhibitor | 1 µM | inhibition | < 10% |
| Cn1c2c(c3ccc(Cl)c(Cl)c31)C(C#N)C1(CCNCC1)NC2=O (racemic) | thermal stability, DSF | 10 µM | ΔTm | -0.1 °C |
| Nc1ncnc2occ(-c3ccc(NC(=O)Nc4cc(C(F)(F)F)ccc4F)cc3)c12 | cell-free assay, inhibitor | 20 µM | remaining signal | 4% |
| CS(=O)(=O)CCNCc1ccc(-c2ccc3ncnc(Nc4ccc(OCc5cccc(F)c5)c(Cl)c4)c3c2)o1 | cell-free assay | 0.5 µM | remaining signal | 98.7% |
| Nc1c(C(=O)NCc2ccc(C(=O)NCCCC3CCCCC3)cc2)cnn1-c1ccccc1 | cell-free assay, competition with immobilised ligand | 0.1 µM | remaining binding | 99% |
| CNC(=O)c1cc(Oc2ccc(NC(=O)Nc3ccc(Cl)c(C(F)(F)F)c3)cc2)ccn1 | enzyme activity, inhibitor | 0.3 µM | inhibition | -9% |
| CCN1CCC2(CC1)NC(=O)c1c(c3ccc(Cl)c(Cl)c3n1C)C2C#N (racemic) | thermal stability, DSF | 10 µM | ΔTm | -0.2 °C |
| CO[C@@H](C)c1c(Nc2ccc([C@@H](N(C)C(=O)C3CCS(=O)(=O)CC3)C(F)(F)F)cc2)cnc2cc(Cl)nn12 | cell-free assay, competition with immobilised ligand | 1 µM | remaining binding | 91% |
